Data: ChEMBL document CHEMBL1145139, “Synthesis and pharmacological evaluation of 1-oxo-2-(3-piperidyl)-1,2,3,4- tetrahydroisoquinolines and related analogues as a new class of specific bradycardic agents possessing I(f) channel inhibitory activity” (2003)

What was measured:
Type in all cases: functional
[1] = species on record: Cavia porcellus; assay: In vitro bradycardiac activity on isolated right atrium of guinea pig.; details: Cardiac atrium
How it was run: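 Male Hartley guinea pigs (250–400 g); spontaneously beating right atria in Tyrode's solution at 37 °C, 95% O2/5% CO2, 1 g tension, 90 min equilibration. Compound added cumulatively at 45 min intervals; beat rate counted from isometric contraction. Value = concentration giving 30% reduction from initial spontaneous rate; mean ± SEM, three to six experiments.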

[2] = tested on: Rattus norvegicus; assay: In vivo effect on mean blood pressure of anesthetized rats following 3 mg/kg i.v.; details: route intravenous
How it was run: (§1)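 Male Wister rats (270–350 g), anesthetized (pentobarbital ip per methods; urethane per text). Compound at 3 mg/kg (salt form) in aqueous solution or saline, iv via jugular vein catheter. HR taken from the blood-pressure pulse wave; MBP = DBP + (SBP−DBP)/3. Maximal percent change from initial value; mean ± SEM, three to four experiments.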

[3] = tested on: Rattus norvegicus; assay: In vivo effect on heart rate of anesthetized rats following 3 mg/kg i.v.; details: route intravenous; how it was run: as §1

Row | SMILES | EC30 [1] | Change [2] | Change [3]
1 | COc1cc2c(cc1OC)C(=O)N(C1CCCN(CCCOc3ccc4[nH]ccc4c3)C1)CC2 (stereo not given) | 0.36 µM |  | 
2 | COc1ccc(C(=O)NC2CCCN(CCCOc3ccc4c(c3)OCO4)C2)cc1OC.Cl (stereo not given) | 0.42 µM | -11% | -29%
3 | COc1cc2c(cc1OC)C(=O)N(C1CCCN(CCCOc3ccc(F)cc3)C1)CC2.Cl (stereo not given) | 0.24 µM | -17% | -39%
4 | COc1cc2c(cc1OC)CN(C1CCCN(CCCOc3ccc4c(c3)OCO4)C1)CC2.Cl (stereo not given) | 0.25 µM | -7.1% | -47%
5 | COc1ccc(OCCCN2CCCC(N3CCc4cc(OC)c(OC)cc4C3=O)C2)cc1OC.Cl (stereo not given) | 0.11 µM | -18% | -56%
6 | COc1cc2c(cc1OC)C(=O)N(C1CCCN(CCCOc3ccc4c(c3)OCCO4)C1)CC2.Cl (stereo not given) | 0.13 µM | -12% | -44%
7 | COc1cc2c(cc1OC)C(=O)N(C1CCCN(CCCOc3ccccc3OC)C1)CC2 (stereo not given) | 0.39 µM |  | 
8 | COC(=O)c1ccc(OCCCN2CCCC(N3CCc4cc(OC)c(OC)cc4C3=O)C2)cc1.Cl (stereo not given) | 0.11 µM | -2.3% | -30%
9 | COc1cc2c(cc1OC)C(=O)N([C@@H]1CCCN(CCCOc3ccc4c(c3)OCO4)C1)CC2.Cl | 0.079 µM | -13% | -55%
10 | COc1cc2c(cc1OC)C(=O)N(C1CCCN(CCCOc3ccc(NC(C)=O)cc3)C1)CC2 (stereo not given) | 0.76 µM |  | 
11 | COc1cc2c(cc1OC)C(=O)N(C1CCCN(CCCOc3ccc4c(c3)CCC4)C1)CC2 (stereo not given) | 0.89 µM |  | 
12 | COc1cc2c(cc1OC)C(=O)N(C1CCCN(CCCOc3ccc(C)cc3)C1)CC2.Cl (stereo not given) | 0.14 µM | -12% | -37%
13 | COc1cc2c(cc1OC)C(=O)N(C1CCCN(CCCOc3ccc(C(N)=O)cc3)C1)CC2 (stereo not given) | 5.7 µM |  | 
14 | COc1ccc(C(=O)N(C)C2CCCN(CCCOc3ccc4c(c3)OCO4)C2)cc1OC (stereo not given) | 3.5 µM |  | 
15 | COc1cc2c(cc1OC)C(=O)N(C1CCCN(CCCOc3ccccc3)C1)CC2.Cl (stereo not given) | 0.39 µM | 3.2% | -32%
16 | COc1cc2c(cc1OC)C(=O)N(C1CCCN(CCCOc3ccc(C(F)(F)F)cc3)C1)CC2 (stereo not given) | 0.79 µM |  | 
17 | CCOc1ccc(OCCCN2CCCC(N3CCc4cc(OC)c(OC)cc4C3=O)C2)cc1.Cl (stereo not given) | 0.097 µM | -7.8% | -49%
18 | COc1cc2c(cc1OC)C(=O)N(C1CCCN(CCCOc3ccc(N)cc3)C1)CC2 (stereo not given) | 1.6 µM |  | 

Row | SMILES | EC30 [1] | Change [2] | Change [3]
19 | COc1cc2c(cc1OC)C(=O)N(C1CCCN(CCCOc3ccc(Cl)cc3)C1)CC2.Cl (stereo not given) | 0.35 µM | -12% | -32%
20 | COc1cc2ccn(C3CCCN(CCCOc4ccc5c(c4)OCO5)C3)c(=O)c2cc1OC.Cl (stereo not given) | 0.2 µM | 11% | -26%
21 | COc1cc2c(cc1OC)C(=O)N(C1CCCN(CCCOc3ccc4c(c3)OCO4)C1)CC2.Cl (stereo not given) | 0.067 µM | -14% | -48%
22 | COc1cc2c(cc1OC)C(=O)N(C1CCCN(CCCOc3ccc(OC(C)C)cc3)C1)CC2 (stereo not given) | 0.33 µM |  | 
23 | COc1cc2c(cc1OC)C(=O)N(C1CCCN(CCCOc3ccc(O)cc3)C1)CC2 (stereo not given) | 0.89 µM |  | 
24 | COc1ccc(CCN(C)CCCN2CCc3cc(OC)c(OC)cc3CC2=O)cc1OC.Cl [ZATEBRADINE HYDROCHLORIDE] | 0.26 µM | 5.4% | -47%
25 | COc1cccc(OCCCN2CCCC(N3CCc4cc(OC)c(OC)cc4C3=O)C2)c1.Cl (stereo not given) | 0.14 µM | -11% | -47%
26 | COc1cc2c(cc1OC)C(=O)N(C1CCCN(CCCOc3ccc(C#N)cc3)C1)CC2.Cl (stereo not given) | 0.24 µM | -6.8% | -23%
27 | COc1cc2c(cc1OC)C(=O)N(C1CCCN(CCCOc3ccc(Br)cc3)C1)CC2 (stereo not given) | 0.47 µM |  | 
28 | COc1cc2c(cc1OC)C(=O)N(C1CCCN(CCCOc3ccc(OCc4ccccc4)cc3)C1)CC2 (stereo not given) | 1.3 µM |  | 
29 | COc1ccc(OCCCN2CCCC(N3CCc4cc(OC)c(OC)cc4C3=O)C2)cc1.Cl (stereo not given) | 0.099 µM | -16% | -49%
30 | CCCOc1ccc(OCCCN2CCCC(N3CCc4cc(OC)c(OC)cc4C3=O)C2)cc1 (stereo not given) | 0.27 µM |  | 
31 | COc1cc2[nH]c(=O)n(C3CCCN(CCCOc4ccc5c(c4)OCO5)C3)c(=O)c2cc1OC (stereo not given) | 0.92 µM |  | 
32 | COc1cc2ncn(C3CCCN(CCCOc4ccc5c(c4)OCO5)C3)c(=O)c2cc1OC.Cl (stereo not given) | 0.26 µM | -20% | -34%
33 | COc1cc2c(cc1OC)C(=O)N(C1CCCN(CCCOc3ccc([N+](=O)[O-])cc3)C1)CC2.Cl (stereo not given) | 0.27 µM | 41% | -5.6%
34 | COc1cc2c(cc1OC)C(=O)N(C1CCCN(CCCOc3cc(OC)c(OC)c(OC)c3)C1)CC2 (stereo not given) | 1.6 µM |  | 
35 | COc1cc2c(cc1OC)C(=O)N([C@H]1CCCN(CCCOc3ccc4c(c3)OCO4)C1)CC2.Cl | 0.068 µM | -23% | -53%
